Experimental data as given in ChEMBL document CHEMBL4190337, “Design, Synthesis, and Antibacterial Activity of a Multivalent Polycationic Calix[4]arene-NO Photodonor Conjugate” (ACS Med Chem Lett, 2017).
The source made the active and inactive calls. The rule behind the calls is not given here.

How the values were obtained:
[1] = Drug metabolism in MeOH/PBS solution assessed as […] release at 170 uM irradiated with 60 mW laser light by amperometric detection assay; type: functional
Method in brief: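 NO release followed during continuous visible-light irradiation at λexc 405 nm of optically matched solutions in MeOH/PBS (20/80), with the model donor at 170 µM; release profile recorded over irradiation time.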

Staphylococcus aureus [2] = assay: Bactericidal activity against Staphylococcus aureus ATCC 6538 assessed as reduction in bacterial count at 0.25 mM after 30 mins under dark condition by time kill assay relative to control; type: functional; parameters: scale not given: the % may be the effect or the level left
Method in brief: (§1)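 Time-kill assay with the agent at 0.25 mM final in 5% EtOH/PBS, made from a 0.5 mM solution in 10% EtOH/PBS. Samples ran in duplicate, kept in the dark or illuminated, alongside PBS and 5% EtOH/PBS vehicle controls. Viable bacteria were counted as CFU/mL at set times and expressed as % and log reduction.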

[3] = Drug metabolism in MeOH/PBS solution assessed as […] release at 40 uM irradiated with 60 mW laser light by amperometric detection assay; type: functional
Method in brief: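 NO release was profiled in MeOH/PBS (20/80) at 40 µM under visible light irradiation (λexc = 405 nm), using an optically matched solution of a model NO photodonor for comparison.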

[4] = Drug metabolism in MeOH/PBS solution assessed as […] release by measuring shift in maximum absorption wavelength at 40 uM irradiated with 60 mW laser light by UV-vis absorption spectra analysis; type: functional
Staphylococcus aureus [5] = assay: Bactericidal activity against Staphylococcus aureus ATCC 6538 assessed as reduction in bacterial count at 0.25 mM irradiated with 450 mW xenon light after 10 mins by time kill assay relative to control; type: functional; parameters: scale not given: the % may be the effect or the level left; method in brief: as §1
Staphylococcus aureus [6] = assay: Bactericidal activity against Staphylococcus aureus ATCC 6538 assessed as log reduction in colony forming units at 0.25 mM after 30 mins under dark condition by time kill assay; type: functional; method in brief: as §1
Staphylococcus aureus [7] = assay: Bactericidal activity against Staphylococcus aureus ATCC 6538 assessed as reduction in bacterial count at 0.25 mM irradiated with 450 mW xenon light up to 30 mins by time kill assay; type: functional, organism-based; method in brief: as §1
Staphylococcus aureus [8] = assay: Bactericidal activity against Staphylococcus aureus ATCC 6538 assessed as log reduction in colony forming units at 0.25 mM irradiated with 450 mW xenon light after 10 mins by time kill assay; type: functional; method in brief: as §1
Staphylococcus aureus [9] = assay: Bactericidal activity against Staphylococcus aureus ATCC 6538 assessed as reduction in bacterial count at 0.25 mM irradiated with 450 mW xenon light after 20 mins by time kill assay relative to control; type: functional; parameters: scale not given: the % may be the effect or the level left; method in brief: as §1
Staphylococcus aureus [10] = assay: Bactericidal activity against Staphylococcus aureus ATCC 6538 assessed as log reduction in colony forming units at 0.25 mM irradiated with 450 mW xenon light after 20 mins by time kill assay; type: functional; method in brief: as §1
Escherichia coli [11] = assay: Bactericidal activity against Escherichia coli ATCC 10536 assessed as reduction in bacterial count at 0.25 mM after 30 mins under dark condition by time kill assay; type: functional, organism-based; method in brief: as §1
Escherichia coli [12] = assay: Bactericidal activity against Escherichia coli ATCC 10536 assessed as reduction in colony forming units at 0.25 mM irradiated with 450 mW xenon light after 30 mins by time kill assay; type: functional; parameters: scale not given: the % may be the effect or the level left; method in brief: as §1
Escherichia coli [13] = assay: Bactericidal activity against Escherichia coli ATCC 10536 assessed as log reduction in colony forming units at 0.25 mM irradiated with 450 mW xenon light after 30 mins by time kill assay; type: functional; method in brief: as §1
[14] = Cytotoxicity against human skin fibroblasts at 0.25 mM irradiated with 450 mW xenon light measured after 30 mins; conditions: 0.5 h, 250 µM

Row | SMILES | Drug metabolism [1] | Activity (Staphylococcus aureus [2]) [%] | Drug metabolism [3] | Drug metabolism [4] | Activity (Staphylococcus aureus [5]) [%] | Activity (Staphylococcus aureus [6]) [log10CFU/ml] | Activity (Staphylococcus aureus [7]) | Activity (Staphylococcus aureus [8]) [log10CFU/ml] | Activity (Staphylococcus aureus [9]) [%] | Activity (Staphylococcus aureus [10]) [log10CFU/ml] | Activity (Escherichia coli [11]) | Activity (Escherichia coli [12]) [%] | Activity (Escherichia coli [13]) [log10CFU/ml] | Activity [14] [%]
1 | NCCCNc1ccc([N+](=O)[O-])c(C(F)(F)F)c1 | Metabolite detected | – | – | – | – | – | – | – | – | – | – | – | – | –
2 | C[N+](C)(CCO)CCCOc1c2cc(CNc3ccc([N+](=O)[O-])c(C(F)(F)F)c3)cc1Cc1cc(CNc3ccc([N+](=O)[O-])c(C(F)(F)F)c3)cc(c1O)Cc1cc(CNc3ccc([N+](=O)[O-])c(C(F)(F)F)c3)cc(c1OCCC[N+](C)(C)CCO)Cc1cc(CNc3ccc([N+](=O)[O-])c(C(F)(F)F)c3)cc(c1O)C2.[Br-].[Br-] | – | 98.9 | Metabolite detected | Metabolite detected | 99.2 | 1.96 | Active | 2.1 | >99.95 | >3.31 | inactive | 93.5 | 1.2 | < 15
